Structures are written as SMILES. Values after ≈ are worked out from the molar mass of the structure shown. Active and inactive are the calls of the source. The calls are words filed in the database; no cut-off is given here.

One assay concerns Mycobacterium tuberculosis. As to the kind of experiment: Antimycobacterial activity against isoniazid/rifampicin/kanamycin/capreomycin-resistant Mycobacterium tuberculosis by microplate Alamar Blue assay. The format is functional. In a few lines:
(§1)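 MIC against multidrug-resistant M. tuberculosis strains: HR, HRKS, HRKCpm, HRKSXMfxLev and HRS. Linezolid served as reference.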
(Resazurin is reduced to fluorescent resorufin, in cell work by metabolically active cells.)
As usually defined, the MIC is the lowest concentration that inhibits growth of the organism. On to `O=C(N/N=C(/N=N/c1ccc(F)cc1)c1ccccc1)c1cc(O)c(O)c(O)c1`, for which 1.92 µM (≈ 0.757 µg/mL) was the least that counted as inhibitory (MIC).

In turn, `COc1ccc(/N=N/C(=N/NC(=O)c2cc(O)c(O)c(O)c2)c2ccccc2)cc1` yielded an MIC of 7.62 µM (≈ 3.1 µg/mL).

Take `O=C(N/N=C(/N=N/c1ccccc1Cl)c1ccccc1)c1cc(O)c(O)c(O)c1`: the MIC result was “inactive”.

In the case of `CC(=O)NC[C@H]1CN(c2ccc(N3CCOCC3)c(F)c2)C(=O)O1` [LINEZOLID], the MIC is 1.86 µM (≈ 0.627 µg/mL).

In turn, `O=C(N/N=C(/N=N/c1ccc([N+](=O)[O-])cc1)c1ccccc1)c1cc(O)c(O)c(O)c1` had an MIC of 14 µM (≈ 5.9 µg/mL).

In the case of `Cc1ccccc1/N=N/C(=N/NC(=O)c1cc(O)c(O)c(O)c1)c1ccccc1`, the MIC entry was “inactive”.

As to `COc1ccccc1/N=N/C(=N/NC(=O)c1cc(O)c(O)c(O)c1)c1ccccc1`, the MIC result was “inactive”.

Consider `O=C(N/N=C(/N=N/c1ccccc1[N+](=O)[O-])c1ccccc1)c1cc(O)c(O)c(O)c1`, for which the MIC result was “inactive”.

The compound `O=C(N/N=C(/N=N/c1ccc(Cl)cc1Cl)c1ccccc1)c1cc(O)c(O)c(O)c1` came in with an MIC of 7.43 µM (≈ 3.31 µg/mL).

As to `O=C(N/N=C(/N=N/c1ccccc1)c1ccccc1)c1cc(O)c(O)c(O)c1`, the MIC result was “inactive”.

In a further assay the test system is Mycobacterium tuberculosis. As to the kind of experiment: Antimycobacterial activity against isoniazid/rifampicin/kanamycin/streptomycin/ofloxacin/moxifloxacin/levofloxacin-resistant Mycobacterium tuberculosis by microplate Alamar Blue assay. The assay is classed as functional. Summed up: as §1
For the compound `O=C(N/N=C(/N=N/c1ccc(F)cc1)c1ccccc1)c1cc(O)c(O)c(O)c1`, the MIC entry is “inactive”.

In turn, `COc1ccc(/N=N/C(=N/NC(=O)c2cc(O)c(O)c(O)c2)c2ccccc2)cc1` returned an MIC of 10.6 µM (≈ 4.29 µg/mL).

With `O=C(N/N=C(/N=N/c1ccccc1Cl)c1ccccc1)c1cc(O)c(O)c(O)c1`, the MIC entry was “inactive”.

`CC(=O)NC[C@H]1CN(c2ccc(N3CCOCC3)c(F)c2)C(=O)O1` [LINEZOLID] gave an MIC of 1.86 µM (≈ 0.627 µg/mL).

Consider `O=C(N/N=C(/N=N/c1ccc([N+](=O)[O-])cc1)c1ccccc1)c1cc(O)c(O)c(O)c1`, for which the MIC result is “inactive”.

For the compound `Cc1ccccc1/N=N/C(=N/NC(=O)c1cc(O)c(O)c(O)c1)c1ccccc1`, the MIC entry was “inactive”.

Consider `COc1ccccc1/N=N/C(=N/NC(=O)c1cc(O)c(O)c(O)c1)c1ccccc1`, for which the MIC result is “inactive”.

Consider `O=C(N/N=C(/N=N/c1ccccc1[N+](=O)[O-])c1ccccc1)c1cc(O)c(O)c(O)c1`, for which the MIC entry was “inactive”.

With `O=C(N/N=C(/N=N/c1ccc(Cl)cc1Cl)c1ccccc1)c1cc(O)c(O)c(O)c1`, the MIC is 11.4 µM (≈ 5.09 µg/mL).

Regarding `O=C(N/N=C(/N=N/c1ccccc1)c1ccccc1)c1cc(O)c(O)c(O)c1`, the MIC result is “inactive”.

The next assay concerns Mycobacterium tuberculosis. As to the kind of experiment: Antimycobacterial activity against isoniazid/rifampicin-resistant Mycobacterium tuberculosis by microplate Alamar Blue assay. The format is functional. In a few lines:
as §1
With `O=C(N/N=C(/N=N/c1ccc(F)cc1)c1ccccc1)c1cc(O)c(O)c(O)c1`, the MIC was 0.49 µM (≈ 0.193 µg/mL).

As for `COc1ccc(/N=N/C(=N/NC(=O)c2cc(O)c(O)c(O)c2)c2ccccc2)cc1`, the lowest concentration to inhibit growth (MIC) was 1.9 µM (≈ 0.772 µg/mL).

In turn, `O=C(N/N=C(/N=N/c1ccccc1Cl)c1ccccc1)c1cc(O)c(O)c(O)c1` yielded an MIC of 2.9 µM (≈ 1.19 µg/mL).

On to `CC(=O)NC[C@H]1CN(c2ccc(N3CCOCC3)c(F)c2)C(=O)O1` [LINEZOLID], for which the MIC worked out at 3.7 µM (≈ 1.25 µg/mL).

`O=C(N/N=C(/N=N/c1ccc([N+](=O)[O-])cc1)c1ccccc1)c1cc(O)c(O)c(O)c1` displayed an MIC of 2.85 µM (≈ 1.2 µg/mL).

With `Cc1ccccc1/N=N/C(=N/NC(=O)c1cc(O)c(O)c(O)c1)c1ccccc1`, inhibition of growth (MIC) required 5.89 µM (≈ 2.3 µg/mL).

As for `COc1ccccc1/N=N/C(=N/NC(=O)c1cc(O)c(O)c(O)c1)c1ccccc1`, it took 23.9 µM (≈ 9.69 µg/mL) to inhibit growth (MIC).

In turn, `O=C(N/N=C(/N=N/c1ccccc1[N+](=O)[O-])c1ccccc1)c1cc(O)c(O)c(O)c1` had an MIC of 5.46 µM (≈ 2.3 µg/mL).

With `O=C(N/N=C(/N=N/c1ccc(Cl)cc1Cl)c1ccccc1)c1cc(O)c(O)c(O)c1`, the MIC worked out at 0.33 µM (≈ 0.147 µg/mL).

With `O=C(N/N=C(/N=N/c1ccccc1)c1ccccc1)c1cc(O)c(O)c(O)c1`, the MIC result was “inactive”.

The next assay concerns Mycobacterium tuberculosis. As to the kind of experiment: Antimycobacterial activity against isoniazid/rifampicin/streptomycin-resistant Mycobacterium tuberculosis by microplate Alamar Blue assay. The format is functional. Summed up: as §1
With `O=C(N/N=C(/N=N/c1ccc(F)cc1)c1ccccc1)c1cc(O)c(O)c(O)c1`, the MIC was 0.96 µM (≈ 0.379 µg/mL).

Take `COc1ccc(/N=N/C(=N/NC(=O)c2cc(O)c(O)c(O)c2)c2ccccc2)cc1`: the MIC is 1.9 µM (≈ 0.772 µg/mL).

`O=C(N/N=C(/N=N/c1ccccc1Cl)c1ccccc1)c1cc(O)c(O)c(O)c1` displayed an MIC of 2.95 µM (≈ 1.21 µg/mL).

`CC(=O)NC[C@H]1CN(c2ccc(N3CCOCC3)c(F)c2)C(=O)O1` [LINEZOLID] gave an MIC of 3.7 µM (≈ 1.25 µg/mL).

With `O=C(N/N=C(/N=N/c1ccc([N+](=O)[O-])cc1)c1ccccc1)c1cc(O)c(O)c(O)c1`, 5.46 µM (≈ 2.3 µg/mL) was the least that counted as inhibitory (MIC).

`Cc1ccccc1/N=N/C(=N/NC(=O)c1cc(O)c(O)c(O)c1)c1ccccc1` yielded an MIC of 5.89 µM (≈ 2.3 µg/mL).

With `COc1ccccc1/N=N/C(=N/NC(=O)c1cc(O)c(O)c(O)c1)c1ccccc1`, the MIC result is “inactive”.

`O=C(N/N=C(/N=N/c1ccccc1[N+](=O)[O-])c1ccccc1)c1cc(O)c(O)c(O)c1`: the MIC turned out to be 14.8 µM (≈ 6.25 µg/mL).

Consider `O=C(N/N=C(/N=N/c1ccc(Cl)cc1Cl)c1ccccc1)c1cc(O)c(O)c(O)c1`, for which the lowest concentration to inhibit growth (MIC) was 1.34 µM (≈ 0.597 µg/mL).

Regarding `O=C(N/N=C(/N=N/c1ccccc1)c1ccccc1)c1cc(O)c(O)c(O)c1`, the MIC result is “inactive”.

A further assay concerns Mycobacterium tuberculosis. As to the kind of experiment: Antimycobacterial activity against isoniazid/rifampicin/kanamycin/streptomycin-resistant Mycobacterium tuberculosis by microplate Alamar Blue assay. The assay is classed as functional. Summed up:
as §1
For the compound `O=C(N/N=C(/N=N/c1ccc(F)cc1)c1ccccc1)c1cc(O)c(O)c(O)c1`, 0.73 µM (≈ 0.288 µg/mL) was the least that counted as inhibitory (MIC).

Turning to `COc1ccc(/N=N/C(=N/NC(=O)c2cc(O)c(O)c(O)c2)c2ccccc2)cc1`, the minimal inhibitory concentration (MIC) was found to be 2.92 µM (≈ 1.19 µg/mL).

For `O=C(N/N=C(/N=N/c1ccccc1Cl)c1ccccc1)c1cc(O)c(O)c(O)c1`, the MIC result is “inactive”.

`CC(=O)NC[C@H]1CN(c2ccc(N3CCOCC3)c(F)c2)C(=O)O1` [LINEZOLID] displayed an MIC of 2.78 µM (≈ 0.938 µg/mL).

`O=C(N/N=C(/N=N/c1ccc([N+](=O)[O-])cc1)c1ccccc1)c1cc(O)c(O)c(O)c1` registered an MIC of 22.3 µM (≈ 9.4 µg/mL).

As to `Cc1ccccc1/N=N/C(=N/NC(=O)c1cc(O)c(O)c(O)c1)c1ccccc1`, the MIC was found to be 16 µM (≈ 6.25 µg/mL).

On to `COc1ccccc1/N=N/C(=N/NC(=O)c1cc(O)c(O)c(O)c1)c1ccccc1`, for which the MIC result was “inactive”.

For the compound `O=C(N/N=C(/N=N/c1ccccc1[N+](=O)[O-])c1ccccc1)c1cc(O)c(O)c(O)c1`, the MIC result was “inactive”.

`O=C(N/N=C(/N=N/c1ccc(Cl)cc1Cl)c1ccccc1)c1cc(O)c(O)c(O)c1`: it took 5.16 µM (≈ 2.3 µg/mL) to inhibit growth (MIC).

Turning to `O=C(N/N=C(/N=N/c1ccccc1)c1ccccc1)c1cc(O)c(O)c(O)c1`, the MIC entry is “inactive”.

The values are drawn from ChEMBL document CHEMBL4002632, “Development of gallic acid formazans as novel enoyl acyl carrier protein reductase inhibitors for the treatment of tuberculosis” (Bioorg Med Chem Lett, 2017).
